The values that follow come from ChEMBL document CHEMBL3603808, “Discovery and structure of a new inhibitor scaffold of the autophagy initiating kinase ULK1” (Bioorg Med Chem, 2015).

One may read the inhibition as how much of the control response was suppressed. Broadly, the IC50 is the point on the concentration scale where inhibition reaches its midpoint.

Structures are written as SMILES. Calls of active or inactive are those of the source. The calls are words filed in the database; no cut-off is given here.

Experiment [1] deals with Serine/threonine-protein kinase PAK 4 (Homo sapiens) (UniProt O96013). The experiment in a line: Inhibition of PAK4 (unknown origin) at 2 uM by radioactive filter-binding assay. In short, it runs like this: (§1)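 Panel profiling of one compound against 50 kinases, carried out in duplicate at the International Centre for Protein Kinase Profiling. Radioactive filter-binding format.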
Chain of Serine/threonine-protein kinase PAK 4 (Homo sapiens) (O96013 whole entry, looked up): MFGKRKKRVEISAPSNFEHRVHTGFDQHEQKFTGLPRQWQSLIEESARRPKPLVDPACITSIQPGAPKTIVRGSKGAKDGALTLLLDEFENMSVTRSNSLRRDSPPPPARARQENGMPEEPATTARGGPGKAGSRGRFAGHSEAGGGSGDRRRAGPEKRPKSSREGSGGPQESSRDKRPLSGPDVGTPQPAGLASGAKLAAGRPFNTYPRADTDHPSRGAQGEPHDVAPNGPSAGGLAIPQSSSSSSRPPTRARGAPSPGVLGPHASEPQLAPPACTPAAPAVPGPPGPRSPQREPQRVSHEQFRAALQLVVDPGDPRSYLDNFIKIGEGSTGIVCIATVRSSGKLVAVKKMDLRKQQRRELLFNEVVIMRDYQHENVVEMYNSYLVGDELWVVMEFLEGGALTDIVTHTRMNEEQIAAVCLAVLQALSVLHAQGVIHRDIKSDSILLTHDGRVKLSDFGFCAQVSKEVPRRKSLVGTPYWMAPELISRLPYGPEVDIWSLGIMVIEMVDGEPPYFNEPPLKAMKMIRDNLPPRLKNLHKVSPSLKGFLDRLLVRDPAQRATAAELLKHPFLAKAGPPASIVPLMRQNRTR

Experiment [2] has as its target T1, 3-phosphoinositide-dependent protein kinase 1 (Homo sapiens, UniProt O15530).
T1 sequence (O15530 whole entry): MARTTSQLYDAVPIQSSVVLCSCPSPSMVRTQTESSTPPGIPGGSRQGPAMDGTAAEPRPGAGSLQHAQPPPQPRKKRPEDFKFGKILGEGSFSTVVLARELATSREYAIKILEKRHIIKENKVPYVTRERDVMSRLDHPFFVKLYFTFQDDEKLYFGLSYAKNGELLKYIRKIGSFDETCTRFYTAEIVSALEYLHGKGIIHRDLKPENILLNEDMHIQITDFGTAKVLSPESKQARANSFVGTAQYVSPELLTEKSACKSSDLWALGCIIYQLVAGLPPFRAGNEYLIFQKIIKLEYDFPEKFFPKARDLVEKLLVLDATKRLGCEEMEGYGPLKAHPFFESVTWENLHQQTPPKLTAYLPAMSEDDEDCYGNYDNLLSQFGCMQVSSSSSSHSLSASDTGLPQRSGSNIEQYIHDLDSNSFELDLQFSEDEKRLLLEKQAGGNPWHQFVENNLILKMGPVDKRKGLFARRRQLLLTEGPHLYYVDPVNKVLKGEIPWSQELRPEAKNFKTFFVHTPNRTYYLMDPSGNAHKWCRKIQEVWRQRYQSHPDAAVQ
Briefly: Inhibition of recombinant PDK1 (unknown origin) using PDK1tide substrate incubated for 7 mins. Put shortly:
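Recombinant PDK1 at 5 nM with 50 µM synthetic PDK1tide in 50 mM HEPES pH 7.5, 10 mM MgCl2, 1 mg/ml BSA, 0.02% Triton-X and 50 µM DTT. Stopped after 7 min by spotting onto nitrocellulose, washed three times in 1% phosphoric acid and phosphorimaged. IC50 from curve fitting; duplicate.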

The subject of a further experiment is HeLa. The experiment in a line: Inhibition of autophagy in human HeLa cells assessed as induction of LC3-I protein accumulation at 4 uM incubated for 24 hrs by immunoblotting method. Format: functional, cell-based. Put shortly: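 HeLa cells were grown in DMEM with 10% FBS to about 50% confluency, then given 4 µM compound or DMSO for 24 h. Cold-PBS wash, lysis in TBS pH 7.6 with 1% Triton-X, 0.2% SDS and protease/phosphatase inhibitors. Lysates were protein-normalized and immunoblotted for LC3-I/LC3-II, with actin as loading control.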
Background: A western blot detects proteins with antibodies after separation by electrophoresis.

Experiment [3] has as its target T2, Serine/threonine-protein kinase ULK2 (Homo sapiens, UniProt Q8IYT8).
T2 sequence (Q8IYT8 whole entry): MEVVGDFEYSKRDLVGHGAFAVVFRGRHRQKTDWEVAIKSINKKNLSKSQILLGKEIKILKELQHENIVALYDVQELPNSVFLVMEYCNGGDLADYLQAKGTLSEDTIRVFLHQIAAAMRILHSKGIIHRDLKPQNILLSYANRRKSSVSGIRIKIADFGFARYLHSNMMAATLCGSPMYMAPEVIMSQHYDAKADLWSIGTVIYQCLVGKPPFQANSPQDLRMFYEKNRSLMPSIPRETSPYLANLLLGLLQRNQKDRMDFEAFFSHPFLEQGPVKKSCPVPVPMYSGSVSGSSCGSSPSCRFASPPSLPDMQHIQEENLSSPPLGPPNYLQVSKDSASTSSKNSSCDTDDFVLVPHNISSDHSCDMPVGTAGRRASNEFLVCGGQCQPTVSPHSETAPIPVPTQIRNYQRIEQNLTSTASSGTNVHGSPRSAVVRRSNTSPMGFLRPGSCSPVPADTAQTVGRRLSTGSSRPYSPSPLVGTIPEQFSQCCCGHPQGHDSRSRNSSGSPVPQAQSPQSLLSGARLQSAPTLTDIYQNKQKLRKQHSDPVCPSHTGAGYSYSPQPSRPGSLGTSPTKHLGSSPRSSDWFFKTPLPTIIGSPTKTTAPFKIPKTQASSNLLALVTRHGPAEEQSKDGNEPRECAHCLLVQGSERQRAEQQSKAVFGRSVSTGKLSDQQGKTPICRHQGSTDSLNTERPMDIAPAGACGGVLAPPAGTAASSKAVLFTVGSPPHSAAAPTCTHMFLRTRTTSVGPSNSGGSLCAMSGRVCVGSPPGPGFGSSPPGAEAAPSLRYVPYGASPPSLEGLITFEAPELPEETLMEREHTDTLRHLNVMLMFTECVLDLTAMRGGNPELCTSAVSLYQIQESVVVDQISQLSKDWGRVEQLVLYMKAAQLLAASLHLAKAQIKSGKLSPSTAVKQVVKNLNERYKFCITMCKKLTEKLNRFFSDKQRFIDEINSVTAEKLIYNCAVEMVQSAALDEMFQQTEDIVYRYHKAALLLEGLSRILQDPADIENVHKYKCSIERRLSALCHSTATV
The experiment in a line: Inhibition of SUMO-tagged ULK2 (unknown origin) kinase domain expressed in KRX cells using [32P]-gamma-ATP and myelin basic protein substrate incubated for 7 mins. Format: single protein. In short, it runs like this:
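Enzyme at 5 nM with 50 µM cold ATP, 0.05 µCi/µl 32P-γ-ATP and 20 µM myelin basic protein as substrate. Reactions were spotted onto nitrocellulose, washed three times in 1% phosphoric acid, dried and imaged by phosphorimager. IC50 from curve fitting; duplicate.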

Experiment [4] addresses Serine/threonine-protein kinase TBK1 (Homo sapiens) (UniProt Q9UHD2). The experiment in a line: Inhibition of TBK1 (unknown origin) at 250 nM by radioactive filter-binding assay. Put shortly:
as §1

For experiment [5], the target named is Interleukin-1 receptor-associated kinase 4 (Homo sapiens) (UniProt Q9NWZ3). Briefly: Inhibition of IRAK4 (unknown origin) at 250 nM by radioactive filter-binding assay. In short, it runs like this:
as §1

Experiment [6] addresses Insulin-like growth factor 1 receptor (Homo sapiens) (UniProt P08069). The experiment in a line: Inhibition of IGF1R (unknown origin) at 250 nM by radioactive filter-binding assay. In short, it runs like this: as §1
Experiment [7] has as its target Proto-oncogene tyrosine-protein kinase Src (Homo sapiens) (UniProt P12931). The experiment in a line: Inhibition of SRC (unknown origin) at 250 nM by radioactive filter-binding assay. In short, it runs like this:
as §1

Experiment [8] deals with MAP/microtubule affinity-regulating kinase 3 (Homo sapiens) (UniProt P27448). The experiment in a line: Inhibition of MARK3 (unknown origin) at 250 nM by radioactive filter-binding assay. Put shortly:
as §1

Chain of MAP/microtubule affinity-regulating kinase 3 (Homo sapiens) (P27448 whole entry, looked up): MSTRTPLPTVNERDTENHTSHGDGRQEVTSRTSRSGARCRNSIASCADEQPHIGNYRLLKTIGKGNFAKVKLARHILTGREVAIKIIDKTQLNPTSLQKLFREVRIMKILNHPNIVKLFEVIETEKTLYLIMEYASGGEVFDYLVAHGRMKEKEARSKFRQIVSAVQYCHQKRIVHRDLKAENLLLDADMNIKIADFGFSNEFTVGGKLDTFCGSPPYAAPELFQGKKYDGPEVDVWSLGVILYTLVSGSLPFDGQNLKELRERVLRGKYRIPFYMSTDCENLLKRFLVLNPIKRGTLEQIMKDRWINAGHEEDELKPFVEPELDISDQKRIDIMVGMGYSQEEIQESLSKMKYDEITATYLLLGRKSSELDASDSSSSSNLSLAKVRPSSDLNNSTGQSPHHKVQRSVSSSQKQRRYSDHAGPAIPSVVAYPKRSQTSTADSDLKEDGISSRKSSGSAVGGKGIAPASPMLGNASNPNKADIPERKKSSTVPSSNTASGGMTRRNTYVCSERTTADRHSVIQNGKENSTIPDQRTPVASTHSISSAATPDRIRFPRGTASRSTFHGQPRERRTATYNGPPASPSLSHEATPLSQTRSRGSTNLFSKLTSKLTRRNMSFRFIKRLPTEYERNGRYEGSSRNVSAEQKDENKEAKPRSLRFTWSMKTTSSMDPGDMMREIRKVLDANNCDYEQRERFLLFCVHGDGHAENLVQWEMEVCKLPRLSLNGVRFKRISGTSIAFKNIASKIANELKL
Chain of Insulin-like growth factor 1 receptor (Homo sapiens) (P08069 31-736 limits assumed): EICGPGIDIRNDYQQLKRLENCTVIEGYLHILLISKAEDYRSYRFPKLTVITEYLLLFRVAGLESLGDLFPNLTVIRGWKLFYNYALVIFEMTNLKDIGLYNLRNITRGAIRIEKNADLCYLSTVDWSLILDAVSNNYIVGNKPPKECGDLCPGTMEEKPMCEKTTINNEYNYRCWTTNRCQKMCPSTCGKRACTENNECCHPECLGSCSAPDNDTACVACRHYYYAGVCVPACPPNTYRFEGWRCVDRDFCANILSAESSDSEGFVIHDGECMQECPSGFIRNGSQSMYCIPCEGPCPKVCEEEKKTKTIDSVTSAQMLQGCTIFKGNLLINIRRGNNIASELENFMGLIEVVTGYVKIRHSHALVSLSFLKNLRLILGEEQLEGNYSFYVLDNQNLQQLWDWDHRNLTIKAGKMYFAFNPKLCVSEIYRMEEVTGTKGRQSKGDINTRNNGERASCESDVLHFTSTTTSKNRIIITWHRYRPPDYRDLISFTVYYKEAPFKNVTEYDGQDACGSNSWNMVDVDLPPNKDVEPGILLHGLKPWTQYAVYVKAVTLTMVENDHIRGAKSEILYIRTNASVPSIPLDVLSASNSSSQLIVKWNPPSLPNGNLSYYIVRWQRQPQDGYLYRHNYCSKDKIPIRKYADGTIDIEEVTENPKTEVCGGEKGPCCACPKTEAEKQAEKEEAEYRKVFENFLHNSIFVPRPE
Chain of Insulin-like growth factor 1 receptor (Homo sapiens) (P08069 741-1367 limits assumed): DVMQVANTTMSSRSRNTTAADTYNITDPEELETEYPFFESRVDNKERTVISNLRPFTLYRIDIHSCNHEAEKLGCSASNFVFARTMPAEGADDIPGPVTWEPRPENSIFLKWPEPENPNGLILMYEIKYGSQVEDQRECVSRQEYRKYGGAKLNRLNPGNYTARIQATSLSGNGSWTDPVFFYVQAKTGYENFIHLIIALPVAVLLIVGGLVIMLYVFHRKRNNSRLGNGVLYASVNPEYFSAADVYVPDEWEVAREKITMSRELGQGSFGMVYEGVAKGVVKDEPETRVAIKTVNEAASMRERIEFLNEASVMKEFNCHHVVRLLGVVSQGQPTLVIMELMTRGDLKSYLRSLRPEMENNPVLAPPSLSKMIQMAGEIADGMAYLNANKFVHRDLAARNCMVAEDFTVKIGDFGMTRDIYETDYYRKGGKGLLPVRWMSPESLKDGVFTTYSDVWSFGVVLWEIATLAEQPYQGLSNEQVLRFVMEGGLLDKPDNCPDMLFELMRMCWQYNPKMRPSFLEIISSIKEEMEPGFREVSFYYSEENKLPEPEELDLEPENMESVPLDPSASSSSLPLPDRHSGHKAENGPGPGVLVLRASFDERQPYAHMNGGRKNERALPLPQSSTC
Chain of Serine/threonine-protein kinase TBK1 (Homo sapiens) (Q9UHD2 whole entry): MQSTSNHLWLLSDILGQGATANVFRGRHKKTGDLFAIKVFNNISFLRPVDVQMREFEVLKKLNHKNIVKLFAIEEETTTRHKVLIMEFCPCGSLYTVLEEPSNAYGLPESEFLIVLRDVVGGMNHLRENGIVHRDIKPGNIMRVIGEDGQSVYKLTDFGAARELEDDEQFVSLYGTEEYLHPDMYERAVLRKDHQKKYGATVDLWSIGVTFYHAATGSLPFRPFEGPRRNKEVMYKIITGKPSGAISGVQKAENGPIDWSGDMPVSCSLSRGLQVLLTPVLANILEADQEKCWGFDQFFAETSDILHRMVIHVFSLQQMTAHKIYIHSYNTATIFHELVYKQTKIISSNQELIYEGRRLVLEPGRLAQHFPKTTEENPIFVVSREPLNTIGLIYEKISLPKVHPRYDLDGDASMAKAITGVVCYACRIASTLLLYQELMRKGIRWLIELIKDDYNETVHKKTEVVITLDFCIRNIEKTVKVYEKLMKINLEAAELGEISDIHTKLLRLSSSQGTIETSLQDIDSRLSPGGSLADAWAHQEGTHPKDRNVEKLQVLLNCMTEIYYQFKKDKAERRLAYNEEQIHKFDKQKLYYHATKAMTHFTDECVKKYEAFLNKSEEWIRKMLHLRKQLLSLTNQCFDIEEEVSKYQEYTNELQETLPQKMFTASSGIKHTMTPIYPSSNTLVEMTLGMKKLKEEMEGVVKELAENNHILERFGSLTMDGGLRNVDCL
Chain of Interleukin-1 receptor-associated kinase 4 (Homo sapiens) (Q9NWZ3 whole entry): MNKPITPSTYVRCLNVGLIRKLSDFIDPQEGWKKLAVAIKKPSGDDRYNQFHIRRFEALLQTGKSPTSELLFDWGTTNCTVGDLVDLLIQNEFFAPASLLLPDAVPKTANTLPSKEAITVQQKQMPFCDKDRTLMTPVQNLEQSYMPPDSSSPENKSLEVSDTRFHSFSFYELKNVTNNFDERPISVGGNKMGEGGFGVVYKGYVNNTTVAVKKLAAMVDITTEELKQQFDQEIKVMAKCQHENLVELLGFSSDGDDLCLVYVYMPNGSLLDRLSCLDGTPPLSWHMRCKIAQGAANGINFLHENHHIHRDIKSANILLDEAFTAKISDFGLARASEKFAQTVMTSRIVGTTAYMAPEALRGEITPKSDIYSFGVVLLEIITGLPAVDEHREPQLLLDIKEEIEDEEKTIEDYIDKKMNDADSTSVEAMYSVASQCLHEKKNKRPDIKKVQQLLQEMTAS
Chain of Proto-oncogene tyrosine-protein kinase Src (Homo sapiens) (P12931 2-536 limits assumed): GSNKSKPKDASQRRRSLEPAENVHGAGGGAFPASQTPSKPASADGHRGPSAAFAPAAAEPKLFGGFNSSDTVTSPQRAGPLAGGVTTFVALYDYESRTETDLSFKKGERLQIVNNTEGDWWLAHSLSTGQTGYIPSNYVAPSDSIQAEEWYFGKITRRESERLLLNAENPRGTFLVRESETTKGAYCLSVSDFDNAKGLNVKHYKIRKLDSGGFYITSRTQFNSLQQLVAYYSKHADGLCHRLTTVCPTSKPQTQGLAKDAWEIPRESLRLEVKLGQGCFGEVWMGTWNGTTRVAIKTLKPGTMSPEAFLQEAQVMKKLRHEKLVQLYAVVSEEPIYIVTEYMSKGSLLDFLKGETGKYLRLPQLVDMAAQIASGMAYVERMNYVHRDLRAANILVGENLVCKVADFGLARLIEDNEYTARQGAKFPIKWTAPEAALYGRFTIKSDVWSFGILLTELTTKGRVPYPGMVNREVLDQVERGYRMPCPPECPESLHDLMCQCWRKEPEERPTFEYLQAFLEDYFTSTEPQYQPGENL

Consider `NCCCNc1nc(Nc2cccc(NC(=O)N3CCCC3)c2)ncc1I`, for which, in experiment [1], the inhibition was above 80%. In addition, the IC50 in experiment [2] turned out to be 710 nM; in experiment [3], 360 nM. Further, the result in the experiment on HeLa was Active.
With `c1ccc2c(Nc3cc(C4CCC4)[nH]n3)nc(Nc3ccc4[nH]cnc4c3)nc2c1`, the IC50 amounted to 420 nM in experiment [2] and 13 nM in experiment [3]. For the same compound, the inhibition in experiment [4], in [5], in experiment [6], in experiment [7] and in experiment [8] was above 80% in each case.
